The source made the active and inactive calls. The calls are words filed in the database; no cut-off is given here.

11 compounds from ChEMBL document CHEMBL1152922, “7-O-methylkaempferol and -quercetin glycosides from the whole plant of Nervilia fordii” (J Nat Prod, 2009) can be followed below.

Data set [1] can be described thus: Cytotoxicity against african green monkey Vero cells after 3 days by MTT assay. In kind it is cell-based. As to conditions: chlorocebus sabaeus, read-out: MNCC.
In data set [2] the test system is Human alphaherpesvirus 1. The data set is described as follows: Antiviral activity against HSV1 infected in african green monkey Vero cells assessed as total inhibitory concentration after 3 days by plaque reduction assay. In kind it is functional. In a few lines:
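Vero cells seeded in 24-well plates and grown 24 h, then infected with 30 PFU HSV-1 in the presence of a range of sample concentrations. Samples were diluted in DMEM with 2% FBS at pH 7.2, and medium alone served as control. Wells were overlaid with 1% methylcellulose medium and incubated 3 days, then formalin-fixed and crystal violet-stained. Plaques were counted, and the 100%-inhibitory concentration was read from plots.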

Data set [3] has as its system Human alphaherpesvirus 1. The data set can be described thus: Antiviral activity against HSV1 infected in african green monkey Vero cells assessed as inhibition of virus-induced cytopathic effect after 3 days. As to conditions: Human alphaherpesvirus 1, Vero, 72 h. On the technique in general: Protection from cytopathic effect is a common read-out in antiviral testing.

Take `O=c1cc(-c2ccc(O)cc2)oc2c([C@@H]3O[C@H](CO)[C@@H](O)[C@H](O)[C@H]3O)c(O)c([C@@H]3O[C@H](CO)[C@@H](O)[C@H](O)[C@H]3O)c(O)c12`: the MNTC at 72 h in data set [1] turned out to be 170 µM. In addition, in data set [2], the result was inactive.
In the case of `COc1cc(O)c2c(=O)c(O[C@@H]3O[C@H](CO)[C@@H](O)[C@H](O)[C@H]3O)c(-c3ccc(O)c(OC)c3)oc2c1`, the MNTC at 72 h in data set [1] amounted to 200 µM. Moreover, the outcome in data set [2] was inactive.
The term IC50 denotes the concentration that gives 50% inhibition. Consider `Nc1nc2c(ncn2COCCO)c(=O)[nH]1` [ACYCLOVIR], for which the MNTC at 72 h in data set [1] came out at 1110 µM. For the same compound, the IC50 in data set [3] was 4.3 µM.
In the case of `COc1cc(O)c2c(=O)c(O[C@@H]3O[C@H](CO)[C@@H](O)[C@H](O)[C@H]3O)c(-c3ccc(O[C@@H]4O[C@H](CO)[C@@H](O)[C@H](O)[C@H]4O)cc3)oc2c1` [COMPLANATUSIDE], the MNTC at 72 h in data set [1] came out at 320 µM. The result in data set [2] was inactive.
For the compound `O=c1ccc2cc(O)c(O)cc2o1` [ESCULETIN], the MNTC at 72 h in data set [1] came to 140 µM. In addition, the Activity in data set [2] stood at 0.14 mM.
For the compound `COc1cc(O)c2c(=O)c(O[C@@H]3O[C@H](CO)[C@@H](O[C@@H]4OC[C@@H](O)[C@H](O)[C@H]4O)[C@H](O)[C@H]3O)c(-c3ccc(O)cc3)oc2c1` [NERVILIFORDIN A], the MNTC at 72 h in data set [1] came to 170 µM. The result in data set [2] was inactive.
As for `COc1cc(O)c2c(=O)c(O[C@@H]3O[C@H](CO)[C@@H](O[C@@H]4O[C@H](CO)[C@@H](O)[C@H](O)[C@H]4O)[C@H](O)[C@H]3O)c(-c3ccc(O)cc3)oc2c1` [NERVILIFORDIN B], the MNTC at 72 h in data set [1] is 160 µM. Also, the result in data set [2] was inactive.
For `COc1cc(O)c2c(=O)c(O[C@@H]3O[C@H](CO)[C@@H](O[C@@H]4O[C@H](CO)[C@@H](O)[C@H](O)[C@H]4O)[C@H](O)[C@H]3O)c(-c3ccc(O)c(O)c3)oc2c1` [NERVILIFORDIN C], in data set [1], the MNTC at 72 h turned out to be 160 µM. In addition, the outcome in data set [2] was inactive.
Consider `COc1cc(O)c2c(=O)c(O)c(-c3ccc(O)c(OC)c3)oc2c1` [RHAMNAZIN], for which the MNTC at 72 h in data set [1] came to 40 µM. Moreover, the result in data set [2] was inactive.
On the same counts, the results for `COc1cc(O)c2c(=O)c(O)c(-c3ccc(O)c(O)c3)oc2c1` [RHAMNETIN] are 80 µM and “inactive”.
`COc1cc(O)c2c(=O)c(O)c(-c3ccc(O)cc3)oc2c1` [RHAMNOCITRIN]: the MNTC at 72 h in data set [1] was 80 µM. Further, in data set [2], the result was inactive.
